Assay results as given in ChEMBL document CHEMBL1145937, “Optimization of the pharmacophore model for 5-HT7R antagonism. Design and synthesis of new naphtholactam and naphthosultam derivatives” (J Med Chem, 2003).

molecular target: T1, 5-hydroxytryptamine receptor 7 (Homo sapiens, UniProt P34969); assay: Binding affinity towards human recombinant 5-hydroxytryptamine 7 receptor was determined using [3H]5-CT as radioligand
T1 sequence (P34969 whole entry): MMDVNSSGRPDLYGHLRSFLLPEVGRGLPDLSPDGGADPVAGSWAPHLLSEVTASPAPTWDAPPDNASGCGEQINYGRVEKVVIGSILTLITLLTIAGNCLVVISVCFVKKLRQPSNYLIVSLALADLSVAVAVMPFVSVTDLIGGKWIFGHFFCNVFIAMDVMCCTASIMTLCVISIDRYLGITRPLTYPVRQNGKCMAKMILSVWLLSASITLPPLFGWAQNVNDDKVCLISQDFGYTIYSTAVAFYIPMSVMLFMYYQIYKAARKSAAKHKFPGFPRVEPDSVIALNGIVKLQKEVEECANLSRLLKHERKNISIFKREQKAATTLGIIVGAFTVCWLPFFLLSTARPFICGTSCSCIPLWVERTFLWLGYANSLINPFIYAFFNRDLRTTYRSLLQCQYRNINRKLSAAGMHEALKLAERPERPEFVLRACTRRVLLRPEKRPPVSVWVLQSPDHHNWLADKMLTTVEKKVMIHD

Compound	Ki [µM]
O=C1Nc2cccc3c2C1(CCCCN1CCN(C2CCCCC2)CC1)CCC3 (stereo not drawn)	100

molecular target: T1, 5-hydroxytryptamine receptor 7; assay: Non-selective inhibitory activity was determined against 5-hydroxytryptamine 7 receptor

Compound	Ki [nM]
CC(C)(C)[C@@]1(O)CCN2C[C@@H]3c4ccccc4CCc4cccc(c43)[C@H]2C1	63.1
CCN(CC)C(=O)[C@@H]1C=C2c3cccc4[nH]c(Br)c(c34)C[C@H]2N(C)C1	10
Cc1nc2sccn2c(=O)c1CCN1CCC(=C(c2ccc(F)cc2)c2ccc(F)cc2)CC1 [RITANSERIN]	15.8
CCC(CO)NC(=O)[C@@H]1C=C2c3cccc4c3c(cn4C)C[C@H]2N(C)C1 (single isomer, unassigned) [METHYSERGIDE]	12.6
CN1CCC(=C2c3ccccc3C=Cc3ccccc32)CC1 [CYPROHEPTADINE]	50.1
CN1C[C@@H](NS(=O)(=O)N(C)C)C[C@@H]2c3cccc4c3c(cn4C)C[C@H]21 [MESULERGINE]	7.94

molecular target: T2, 5-hydroxytryptamine receptor 7 (Rattus norvegicus, UniProt P32305); assay: Binding affinity towards cloned rat 5-hydroxytryptamine 7 receptor was determined using [3H]5-HT as radioligand
T2 sequence (P32305 whole entry): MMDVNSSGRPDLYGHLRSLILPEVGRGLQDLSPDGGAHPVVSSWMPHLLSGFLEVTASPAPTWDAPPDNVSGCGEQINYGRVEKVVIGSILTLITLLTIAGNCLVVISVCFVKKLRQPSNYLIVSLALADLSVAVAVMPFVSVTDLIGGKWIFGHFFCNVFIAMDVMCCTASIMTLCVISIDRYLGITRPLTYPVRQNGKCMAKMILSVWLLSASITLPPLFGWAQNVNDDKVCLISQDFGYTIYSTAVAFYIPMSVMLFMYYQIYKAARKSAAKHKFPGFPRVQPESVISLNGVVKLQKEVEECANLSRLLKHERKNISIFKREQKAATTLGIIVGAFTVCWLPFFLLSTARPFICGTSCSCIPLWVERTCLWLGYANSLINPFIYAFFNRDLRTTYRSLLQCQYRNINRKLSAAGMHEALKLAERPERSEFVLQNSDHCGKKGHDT

Compound	Ki [nM]
Cc1cccc(O)c1-c1cccc2c1-c1cccc3c1[C@@H](C2)N(C)CC3	25.1
COc1cccc(OC)c1-c1cccc2c1-c1cccc3c1[C@@H](C2)N(C)CC3	12.6
Cc1cccc(C#N)c1-c1cccc2c1-c1cccc3c1[C@@H](C2)N(C)CC3	3.98

molecular target: T2, 5-hydroxytryptamine receptor 7; assay: Binding affinity towards 5-hydroxytryptamine receptor 7 on rat hypothalamus membranes using [3H]5-CT as radioligand.; assay type: tissue-based, Membrane
How it was run: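 Rat hypothalamus homogenized in ice-cold 50 mM Tris-HCl pH 7.4, spun at 48 000g, washed and preincubated at 37 °C for 10 min. Membranes were resuspended in Tris buffer with 4 mM CaCl2, 1 mg/mL ascorbic acid, 0.01 mM pargyline and 3 μM pindolol, then incubated 120 min at 23 °C with 0.5 nM [3H]-5-CT. Nonspecific binding was set by 10 μM 5-HT. GF/C filtration, scintillation counting. Ki from IC50 via Cheng–Prusoff; 2–4 assays in triplicate.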

Compound	Ki [nM]
CC1CCN(CCCCCN2c3cccc4cccc(c34)S2(=O)=O)CC1	> 10000
COc1ccccc1N1CCN(CN2C(=O)c3cccc4cccc2c34)CC1	> 10000
CC1CCN(CCCCN2C(=O)c3cccc4cccc2c34)CC1	> 1000
CC1CCN(CCC2CCCN2S(=O)(=O)c2cccc(O)c2)CC1 (single isomer, unassigned)	31.6
O=C1c2cccc3cccc(c23)N1CCCCN1CCN(C2CCCCC2)CC1	> 10000
Cn1ccnc1SCCCCN1C(=O)c2cccc3cccc1c23	> 10000
O=S1(=O)c2cccc3cccc(c23)N1CCCCCN1CCC(C2CCCCC2)CC1	> 10000
O=C1c2cccc3cccc(c23)N1CCCCN1CC=C(c2ccccc2)CC1	> 1000
O=C1c2cccc3cccc(c23)N1CCCCCN1CC=C(c2ccccc2)CC1	> 1000
O=C1c2cccc3cccc(c23)N1CN1CCN(c2ccccc2)CC1	> 10000
O=C1c2cccc3cccc(c23)N1CCCCN1CCC(c2ccccc2)CC1	> 1000
CC1CCN(CCCCCCN2c3cccc4cccc(c34)S2(=O)=O)CC1	> 10000
CC1CCN(CCCCN2c3cccc4cccc(c34)S2(=O)=O)CC1	> 10000
O=S1(=O)c2cccc3cccc(c23)N1CCCCCCN1CCN(c2ccccc2)CC1	> 1000
O=C1Nc2cccc3c2C1(CCCCN1CC=C(c2ccccc2)CC1)CCC3 (stereo not drawn)	50.1
O=C1c2cccc3cccc(c23)N1CCCCCN1CCN(C2CCCCC2)CC1	> 10000
COc1ccccc1N1CCN(CCCCCCN2C(=O)c3cccc4cccc2c34)CC1	> 1000
Cc1cccc(S(=O)(=O)N(C)[C@H](C)CCN2CCC(C)CC2)c1 [SB-258719]	79.4
O=C1c2cccc3cccc(c23)N1CCCCN1CCCCC1	> 10000
CC(C)C1CCN(CCCCCN2C(=O)c3cccc4cccc2c34)CC1	> 1000
O=C1c2cccc3cccc(c23)N1CCCCN1CCC(C2CCCCC2)CC1	> 1000
CN1CCN(CCCCN2C(=O)c3cccc4cccc2c34)CC1	> 10000
COc1ccccc1N1CCN(CCCN2C(=O)c3cccc4cccc2c34)CC1	398
O=C1c2cccc3cccc(c23)N1CCCN1CCN(c2ccccc2)CC1	> 10000
O=S1(=O)c2cccc3cccc(c23)N1CCCCN1CCCCC1	> 10000
O=S1(=O)c2cccc3cccc(c23)N1CCCCN1CCN(c2ccccc2)CC1	1000
CN1CCN(CCCCN2c3cccc4cccc(c34)S2(=O)=O)CC1	> 10000
O=C1c2cccc3cccc(c23)N1CCCCCCN1CCN(c2ccccc2)CC1	> 1000
O=C1c2cccc3cccc(c23)N1CCCCN1CCN(c2ccccc2)CC1	631

molecular target: T1, 5-hydroxytryptamine receptor 7; assay: Binding affinity towards cloned human 5-hydroxytryptamine 7 receptor was determined in HEK293 cells using [3H]5-CT as radioligand; assay type: cell-based

Compound	Ki [nM]
CC1CCN(CC[C@@H]2CCCCN2S(=O)(=O)c2cccc3ccccc23)CC1	15.8
CC1CCN(CC[C@@H](C)N(C)S(=O)(=O)c2cccc3ccccc23)CC1	31.6
CC1CCN(CC[C@@H]2CCCN2S(=O)(=O)c2cccc(Br)c2)CC1	2
C[C@H]1CCCN(CC[C@@H](C)N(C)S(=O)(=O)c2cccc3ccccc23)C1	631
CC1CCN(CC[C@@H]2CCCN2S(=O)(=O)c2ccc(Cl)c(Cl)c2)CC1	3.98
C[C@@H]1CCCN(CC[C@H](C)N(C)S(=O)(=O)c2cccc3ccccc23)C1	1580
C[C@H]1CCCN(CC[C@H](C)N(C)S(=O)(=O)c2cccc3ccccc23)C1	100000
COc1cccc(S(=O)(=O)N2CCC[C@H]2CCN2CCC(C)CC2)c1	10
CC1CCN(CC[C@@H]2CCCN2S(=O)(=O)c2cccc3ccccc23)CC1	10
